From paper PMC5754937 (Indian Journal of Pharmacology, 2017)
Where a name gives a salt, the structure may show the parent alone.

Columns and labels:
Visceral leishmaniasis = conditions: cited from earlier work
Caco-2 cell monolayers = assay: Caco-2 bidirectional permeability assay; format: in vitro ADME; conditions: A-to-B and B-to-A
[1] = Metabolic stability in pooled mouse liver microsomes; format: in vitro ADME
Method in brief: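 Microsomes pooled from ~100 B6C3F1 mice (9–10 weeks old). Triplicate incubations: 25 μM test compound with 0.25 mg/mL protein in 50 mM phosphate (pH 7.4), 0.1% DMSO, preincubated 5 min at 37°C, then started with 1 mM NADPH. Samples taken at 0–60 min and quenched in ice-cold 10% perchloric acid with internal standard. LC-MS/MS peak-area ratios used; t½ from substrate disappearance. No-NADPH and heat-inactivated controls included.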

[2] = In vivo pharmacokinetics in male BALB/c mice

Caco-2 permeability (in words) (Caco-2 cell monolayers): negligible permeability | Caco-2 permeability (in words) (Caco-2 cell monolayers; listed as Paromomycin): low permeability | Stability in mouse liver microsomes (in words) [1]: unstable | Plasma clearance as % of hepatic (liver) blood flow ([2]; IV, mice): < 10% | clearance ([2]; male, BALB/c, mouse, plasma, iv, 15 mg/kg, CL, normal saline): 8 mL/min/kg
Compound: NC[C@@H]1O[C@H](O[C@H]2[C@@H](O)[C@H](O[C@@H]3[C@@H](O)[C@H](N)C[C@H](N)[C@H]3O[C@H]3O[C@H](CO)[C@@H](O)[C@H](O)[C@H]3N)O[C@@H]2CO)[C@H](N)[C@@H](O)[C@@H]1O [paromomycin, Paromomycin sulfate]
Cure rate (Visceral leishmaniasis; after 6 months, treatment with paromomycin i.m.): About 95% | Toxicity (in words) (Visceral leishmaniasis; i.m. route): no nephrotoxicity and reversible ototoxicity
